WNV NS2B-NS3 inh: blocks West Nile virus NS2B-NS3 protease activity | P06935 | WNV NS2B-NS3 protease, fluorogenic substrate Ex360/Em465; hits give low values | z-score (test concentration not listed) | 0.18% of 65,000 active | AID 577; in the data active means z-score below about -3
Target sequence (P06935 1371-1501 limits assumed): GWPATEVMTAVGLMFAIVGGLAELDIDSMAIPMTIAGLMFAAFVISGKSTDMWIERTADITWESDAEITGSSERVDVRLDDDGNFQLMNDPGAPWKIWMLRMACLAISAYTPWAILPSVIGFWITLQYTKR
Target sequence (P06935 1502-1679 limits assumed): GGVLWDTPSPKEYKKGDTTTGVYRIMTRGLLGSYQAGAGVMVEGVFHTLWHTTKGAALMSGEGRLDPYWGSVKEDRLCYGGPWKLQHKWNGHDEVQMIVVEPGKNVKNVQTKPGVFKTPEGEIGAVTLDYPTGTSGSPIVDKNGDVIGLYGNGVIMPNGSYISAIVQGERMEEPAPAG
AP complement: alternative pathway complement inhibition, orthogonal assay; Human serum alternative complement pathway, LPS-coated ELISA, C3 deposition; tested in compound mixtures; 0.08% of 62,000 active; inhibition, % at 5 µM;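 active means inhibition above 30% in each of the two pooled mixtures holding the compound, so the lower value exceeds 30%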
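Medium: diluted human serum in Mg2+-EGTA GVB++. Assay system: human serum complement alternative pathway, C3 deposition onto LPS. Also added: Plate-bound LPS. Technique: Anti-C3 ELISA, OD 450 nm. Measure: percent inhibition. Incubation: 1 h at 37 °C. Dosing: 5 µM each compound, pools of ten, 50 µM per pool.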
tolC growth inh: blocks growth of E. coli BW25113 tolC mutant; OD615; growth inhibition, % at 10 µM (by protocol); 2.2% of 65,000 active;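 active means growth inhibition at or above a cutoff equal to the mean over every tested compound plus 3 SD, cut at about 60% in these data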;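 further: growth measured after 20 h incubation at 37 °C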
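test system = E. coli BW25113 ΔtolC::kan bacteria | medium = LB with kanamycin 50 µg/mL | signal = OD at 615 nm | schedule = 37 °C, 20 h exposure | evaluation = % inhibition of E. coli growth | compound dosing = one dose of 10 µM final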
M1 antagonist: blocks the rat M1 muscarinic receptor response to acetylcholine. P08482. CHO-M1 cells, Fluo-4 calcium, ACh EC80 antagonist mode; hits give low values. B-score at 10 µM. 3.4% of 64,000 active. AID 628;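 active means calcium fluorescence response, raw or row-and-column corrected B-score, differing from the plate sample mean either way at a set confidence level, mostly lower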
M1 agonist: activates the M1 muscarinic receptor; CHO-M1 cells, Fluo-4 calcium fluorescence, agonist mode; hits give high values; 3% of 64,000 active; B-score at 10 µM;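 active means fluorescence rise, raw or as B-score row- and column-corrected plate score, outside the 99.7% band of its plate's samples, either direction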
E coli WT exp: E. coli BW25113 growth inhibition, expanded screen; OD600 absorbance; growth inhibition, % at 100 µM; 0.15% of 98,000 active;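 active means growth inhibition above about 50% at one test dose, limit read from the data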;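 further: growth measured after 20 h incubation at 37 °C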
M1 ag confirm: rat M1 muscarinic agonism, confirmation | shares compounds with M1 agonist | fluorescence change (max-min) at 10 µM | 19% of 1,700 active | CHO-M1 cells, Fluo-4 calcium fluorescence, agonist mode; actives lie on both sides;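 active means fluorescence change differs from the solvent-only DMSO control mean at a set confidence level in both duplicate runs; inconclusive means differs from solvent-only control mean in just one of two runs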;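 further: an EC20 dose of acetylcholine follows compound addition during the same imaging run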
M4 agonist ctr: rat M4 muscarinic agonism, M1 counter-screen | shares compounds with M1 agonist | fluorescence change (max-min) at 10 µM | 9% of 1,700 active | CHO M4/Gqi5 cells, Fluo-4 calcium fluorescence, agonist mode; actives lie on both sides;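 active means fluorescence change differing from the plate's solvent-only control wells at 99.7% confidence in both duplicates, whether higher or lower; inconclusive means differs from solvent controls in only one of two duplicates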
Each line names hits and unclear results; the compound was inactive in the other large screens (follow-up assays come after a bar, where shown). This is a sample that favours compounds with a hit; in the whole collection about 5.2% have one here.

O=C(CCCCCNc1nc(=S)[nH]c2ccccc12)N1CCN(c2ccccn2)CC1	M1 agonist 14.8 | M1 ag confirm inactive | M4 agonist ctr inactive
COc1ccc2nc3oc(C(=O)N4CCCCC4)cc3cc2c1	none
Cc1ccc2c(c1)nnn2C1CCN(S(=O)(=O)c2cccc(S(=O)(=O)N(C)C)c2)CC1	M1 agonist 4.9 | M1 ag confirm inconclusive | M4 agonist ctr inactive
Cc1c(C#N)sc2nc(-c3ccccc3)nc(N3CCCC3)c12	none
COc1ccc(/C=N/NC(=O)CO/N=C(\C)c2cccs2)cc1	none (no result: WNV NS2B-NS3 inh, AP complement, tolC growth inh, M1 antagonist, M1 agonist)
CC1(C)Cc2c(C#N)c(SCC(=O)c3ccccc3)nc(N3CCOCC3)c2CO1	M1 agonist 6.71 | M1 ag confirm inactive | M4 agonist ctr inconclusive
Cc1ccc(C(c2nnnn2C(C)(C)C)N2CCN(C3CCCC3)CC2)cc1 (stereo not given)	none
COC(=O)c1ccc(NC(=O)Nc2ccc(F)cc2)cc1	M1 antagonist -3.41, M1 agonist 15.3 | M1 ag confirm inactive | M4 agonist ctr inactive
N#Cc1c(-c2cccs2)cc(-c2cccnc2)nc1N	M1 agonist 2.8 | M1 ag confirm inconclusive | M4 agonist ctr inactive
COC(=O)c1ccc(NC(=O)CN2CCN(c3ccc(Cl)cc3)CC2)cc1	none
O=C(Nc1ccc(C(F)(F)F)cc1)c1cccnc1N1CCOCC1	none (no result: WNV NS2B-NS3 inh, AP complement, tolC growth inh, M1 antagonist, M1 agonist)
COc1ccc(N(C(=O)c2ccc(Cl)cc2)C2=CC3CCC(C2)N3C)cc1 (stereo not given)	none (no result: WNV NS2B-NS3 inh, AP complement, tolC growth inh, M1 antagonist, M1 agonist)
CC1CCN(c2nc(-c3ccco3)c3c(c2C#N)CC(C)(C)OC3)CC1	M1 agonist 4.51 | M1 ag confirm inactive | M4 agonist ctr inactive
COc1ccc(CCNc2oc(-c3ccccc3OC)nc2C#N)cc1OC	M1 agonist 3.6 | M1 ag confirm inactive | M4 agonist ctr -74
CSc1cccc(NS(=O)(=O)c2cccs2)c1	M1 agonist 2.8 | M1 ag confirm -28 | M4 agonist ctr inactive
O=C(NCCN1CCN(c2ccccc2F)CC1)c1cccn2c(=O)c3ccccc3nc12	M1 agonist 6.71 | M1 ag confirm inactive | M4 agonist ctr inactive
Cc1nc(C)c(C(=O)C2=C(O)C(=O)N(CCN(C)C)C2c2ccccc2)s1 (stereo not given)	none
COc1ccc(C2(O)CCN(C(=O)Cc3cccnc3)CC2)cc1	none
COc1ccc(C(=O)NCCn2cc(SCC(=O)Nc3cc(C)on3)c3ccccc32)cc1OC	M1 agonist 3.5 | M1 ag confirm -27 | M4 agonist ctr inactive
COc1ccc(N(CC(=O)NC2CCCC2)C(=O)Cn2nnc(-c3ccc(C)cc3)n2)cc1OC	M1 agonist 13.2 | M1 ag confirm inconclusive | M4 agonist ctr inactive
c1ccc2c(Cn3ccnc3)c[nH]c2c1	none
CCC(Cc1ccccc1)NC(=O)C1CCC(CNc2c(N3CCCC3)c(=O)c2=O)CC1 (stereo not given)	none (no result: WNV NS2B-NS3 inh, AP complement, tolC growth inh, M1 antagonist, M1 agonist)
CCN1CCN(CC(=O)N2c3ccccc3CC2C)CC1 (stereo not given)	none (no result: WNV NS2B-NS3 inh, AP complement, tolC growth inh, M1 antagonist, M1 agonist)
CCOc1ccccc1NC1c2ccccc2C(=O)N1c1ccc(C)cn1 (stereo not given)	none
COc1cccc(=O)c2c(C)oc(C)c12	M1 agonist 44 | M1 ag confirm 536 | M4 agonist ctr 502
Cc1ccc2c(c1)c1c3n2CCN(C(=O)CN2CCN(C)CC2)C3CCC1 (stereo not given)	none
CC(C)CCOc1ccc(Cl)cc1CN1CCOCC1	none
CCC(C)(C)NC(=O)C(c1cccc(OC)c1)N(C(=O)c1ccn[nH]1)c1cccc(OC)c1 (stereo not given)	M1 agonist 12 | M1 ag confirm -23.9 | M4 agonist ctr -68.2
Nc1nonc1-c1noc(CCCCCN2C(=O)c3ccccc3C2=O)n1	none
